Experimental data: ChEMBL document CHEMBL1135298, “Induction of apoptosis by aryl-substituted diamines: role of aromatic group substituents and distance between nitrogens” (Bioorg Med Chem Lett, 2002)

Columns and labels:
MDA-MB-231 [1] = experiment: Inhibition of human breast cancer cell line MDA-MB-231 growth; assay type: functional, cell-based
PC-3 [2] = experiment: Inhibition of human prostate cancer cell line PC-3 growth; assay type: functional, cell-based
A-375 = experiment: Compound was evaluated for cytotoxic activity against human melanoma cell line A375; assay type: functional, cell-based
Summary of the method: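 A375 melanoma medium contained 1 mM aminoguanidine, penicillin/streptomycin, 10% FBS, 1 mM sodium pyruvate and 2 mM L-glutamine.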

Nucleic Acid [3] = experiment: Ability to interact with DNA was assessed by a DNA/ethidium bromide dye displacement assay, expressed as DC50 for polydAdT; assay type: nucleic-acid assay
Summary of the method: (§1)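 Ethidium displacement run by an adapted literature method: 2.5 µM polydAdT with 1.5 µM ethidium bromide in 3.75 mM Tris/NaCl, pH 8.0. Compound added to the DNA–dye complex; DC50 reported.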

MDA-MB-231 [4] = experiment: Compound was evaluated for cytotoxic activity against human breast cancer cell line MDA-MB-231; assay type: functional, cell-based
Summary of the method: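 MDA-MB-231 grown in medium with 1 mM aminoguanidine, 50 U/mL penicillin, 50 µg/mL streptomycin, 10% FBS and 2 mM L-glutamine. Drug added 24 h after plating, cells grown a further 72 h. Cell number by MTS; IC50 (µM), some values as mean ± error (n).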

MES-SA = experiment: Compound was evaluated for cytotoxic activity against the following human cancer cell Uterine cancer cell line Mes-SA; assay type: functional, cell-based
Summary of the method: (§2)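 SK-OV-3, Mes-SA and multidrug-resistant Mes-SA/Dx5 cultured in McCoy's 5A with 1 mM aminoguanidine, penicillin/streptomycin and 10% FBS.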

PC-3 [5] = experiment: Compound was evaluated for cytotoxic activity against human prostate cancer cell line PC-3; assay type: functional, cell-based
SK-OV-3 = experiment: Compound was evaluated for cytotoxic activity against human ovarian cancer cell line SK-OV-3; assay type: functional, cell-based; summary of the method: as §2
SK-MEL-5 = experiment: Compound was evaluated for cytotoxic activity against human melanoma cell line SK-Mel-5; assay type: functional, cell-based
Summary of the method: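 SK-Mel-5 maintained in EMEM supplemented with 1 mM aminoguanidine, 50 U/mL penicillin, 50 µg/mL streptomycin and 10% FBS.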

T47D = experiment: Compound was evaluated for cytotoxic activity against the following human cancer cell Breast cancer cell line T47 D; assay type: functional, cell-based
Summary of the method: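 T47.D in RPMI 1640 with 1 mM aminoguanidine, penicillin/streptomycin, 10% FBS, 1 mM sodium pyruvate, 2 mM L-glutamine and 0.4% insulin.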

[6] = tested on: Mes-SA/Dx5 (Homo sapiens); experiment: Compound was evaluated for cytotoxic activity against the following human cancer cell MDR Uterine cancer cell line Mes-SA/Dx5
Nucleic Acid [7] = experiment: ability to interact with DNA was assessed by a DNA/ethidium bromide dye displacement assay, expressed as DC50 for polydAdT; assay type: nucleic-acid assay; summary of the method: as §1

SMILES | IC50 (MDA-MB-231 [1]) [µM] | IC50 (PC-3 [2]) [µM] | also measured
COc1cc(CNCCCCNCc2cc(OC)c(OC)c(OC)c2)cc(OC)c1OC | 58 | 58 | 
NCCCCNCc1ccccc1 | > 300 | 211 | 
c1ccc2c(CNCCCCNCc3cccc4ccccc34)cccc2c1 |  |  | IC50 (A-375): 5.4 µM; DC50 (Nucleic Acid [3]): 8.7 µM; IC50 (MDA-MB-231 [4]): 9.1 µM; IC50 (MES-SA): 10.1 µM; IC50 (PC-3 [5]): 10 µM; IC50 (SK-OV-3): 8.5 µM; IC50 (SK-MEL-5): 4.6 µM; IC50 (T47D): 6.5 µM; IC50 [6]: 7.2 µM
Clc1ccc(CNCCCCNCc2ccc(Cl)c(Cl)c2)cc1Cl | 65 | 20 | 
NCCCCNCc1ccc([N+](=O)[O-])cc1 | 201 | 50 | 
N#Cc1cccc(CNCCCCNCc2cccc(C#N)c2)c1 | 42 | 10 | 
[N-]=[N+]=Nc1cccc(CNCCCCNCc2cccc(N=[N+]=[N-])c2)c1 | 19 | 15 | 
CC(CCC(C)NCc1cccc2ccccc12)NCc1cccc2ccccc12 (stereo not given) | 5 | 7 | 
O=C1c2cccc3cccc(c23)C(=O)N1CCNCCCNCCN1C(=O)c2cccc3cccc(c23)C1=O [ELINAFIDE] | 0.06 | 0.07 | 
Nc1ccccc1CNCCCCNCc1ccccc1N | 146 | 98 | 
Nc1cccc(CNCCCCNCc2cccc(N)c2)c1 | > 300 | > 300 | 
Cn1cc(NC(=O)c2cc(NC(=O)c3cc(NC=O)cn3C)cn2C)cc1C(=O)NCCC(=N)N [STALLIMYCIN] |  |  | DC50 (Nucleic Acid [7]): 44 µM
O=[N+]([O-])c1ccccc1CNCCCCNCc1ccccc1[N+](=O)[O-] | 62 | 23 | 
c1ccc(N(c2ccccc2)c2ccc(CNCCCCNCc3ccc(N(c4ccccc4)c4ccccc4)cc3)cc2)cc1 |  |  | IC50 (A-375): 0.4 µM; IC50 (MDA-MB-231 [4]): 0.62 µM; IC50 (MES-SA): 0.64 µM; IC50 (PC-3 [5]): 0.6 µM; IC50 (SK-OV-3): 0.68 µM; IC50 (SK-MEL-5): 0.94 µM; IC50 (T47D): 0.65 µM; DC50 (Nucleic Acid [7]): 9.4 µM; IC50 [6]: 0.61 µM
c1cc2c(cc1CNCCCCNCc1ccc3c(c1)OCO3)OCO2 | 70 | 56 | 
O=[N+]([O-])c1cccc(CNCCCCNCc2cccc([N+](=O)[O-])c2)c1 | 18 | 9 | 
c1ccc(-c2ccc(CNCCCCNCc3ccc(-c4ccccc4)cc3)cc2)cc1 |  |  | IC50 (A-375): 0.59 µM; IC50 (MDA-MB-231 [4]): 1.92 µM; IC50 (PC-3 [5]): 0.77 µM; IC50 (SK-OV-3): 0.74 µM
NCCCCNCc1cccc2ccccc12 | > 300 | 211 | 

Continued, in another order:

IC50 (MDA-MB-231 [1]) [µM] | IC50 (PC-3 [2]) [µM] | SMILES | also measured
1.3 | 0.48 | c1ccc(-c2ccc(CNCCCCCNCc3ccc(-c4ccccc4)cc3)cc2)cc1 | 
2.1 | 2.5 | c1ccc2cc(CNCCCCNCc3ccc4ccccc4c3)ccc2c1 | 
9.4 | 8.4 | c1ccc2c(CNCCCCNCc3ccnc4ccccc34)ccnc2c1 | 
5.1 | 4.3 | c1ccc2c(CNCCCNCc3cccc4ccccc34)cccc2c1 | 
205 | 143 | O=[N+]([O-])c1ccc(CNCCCCNCc2ccc([N+](=O)[O-])cc2)cc1 | 
6.6 | 1.85 | c1ccc2c(c1)Cc1cc(CNCCCCNCc3ccc4c(c3)Cc3ccccc3-4)ccc1-2 | 
2 | 0.8 | c1ccc(-c2ccc(CNCCCNCc3ccc(-c4ccccc4)cc3)cc2)cc1 | 
197 | 56 | CN(C)c1ccc(CNCCCCNCc2ccc(N(C)C)cc2)cc1 | 
21 | 6 | COc1ccc(CNCCCCNCc2ccc(OC)cc2)cc1 | 
25 | 37 | c1ccc2c(CCNCCCCNCCc3cccc4ccccc34)cccc2c1 | 
7 | 14 | c1ccc2c(CNCc3ccc(CNCc4cccc5ccccc45)cc3)cccc2c1 | 
84 | 22 | N#Cc1ccc(CNCCCCNCc2ccc(C#N)cc2)cc1 | 
8.3 | 6.5 | c1ccc2c(CNCCCCCNCc3cccc4ccccc34)cccc2c1 | 
3.5 | 2.7 | c1ccc2c(CNCCCCNCc3c4ccccc4cc4ccccc34)c3ccccc3cc2c1 | 
2.8 | 3.2 | COc1ccc(CNCCCCNCc2ccc(OC)c3ccccc23)c2ccccc12 | 
19 | 20 | c1cc(CNCc2cccc3ccccc23)cc(CNCc2cccc3ccccc23)c1 | 
77 | 51 | c1ccc2c(CNCCCCNCc3c[nH]c4ccccc34)c[nH]c2c1 | 
